Assay results: ChEMBL document CHEMBL3351782, “Synthesis and biological evaluation of glaucocalyxin A derivatives as potential anticancer agents” (Eur J Med Chem, 2014)

How the values were obtained:
[1] = Antiproliferative activity against human HL60 cells after 48 hrs by MTT assay; type: functional, cell-based; settings: HL-60, 48 h
Outline: (§1)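 Cells were seeded at 3 × 10^3 per well and exposed 24 h later, while growing exponentially, to compounds at final concentrations of 1.25 to 40 for 48 h. MTT (5 mg/mL in PBS) was then added for 6 h. The medium was aspirated, the formazan dissolved in DMSO and absorbance read at 570 nm. Survival is relative to untreated cells; IC50 comes from triplicate wells in at least three independent experiments.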

[2] = tested on: A549; experiment: Antiproliferative activity against human A549 cells after 48 hrs by MTT assay; type: functional, cell-based; settings: A549, 48 h; outline: as §1
[3] = tested on: KB; experiment: Antiproliferative activity against human KB cells after 48 hrs by MTT assay; type: functional, cell-based; outline: as §1
[4] = Antiproliferative activity against human SMMC7721 cells after 48 hrs by MTT assay; type: functional, cell-based; settings: SMMC-7721, 48 h; outline: as §1
[5] = Antiproliferative activity against human SGC7901 cells after 48 hrs by MTT assay; type: functional, cell-based; settings: SGC-7901, 48 h; outline: as §1
[6] = tested on: B16; experiment: Antiproliferative activity against mouse B16 cells after 48 hrs by MTT assay; type: functional, cell-based; settings: B16, 48 h; outline: as §1
[7] = Antiproliferative activity against human HL7702 cells after 48 hrs by MTT assay; type: cell-based; settings: L02, 48 h; outline: as §1
[8] = Chemical stability in 10 mM pH 7.4 PBS buffer assessed as parent compound remaining at 1 uM at 37 degC after 24 hrs by HPLC method; type: physicochemical; settings: read-out: Stability
Outline: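 DMSO stock was diluted into pre-warmed 10 mM PBS, pH 7.4, with 1% v/v DMSO final, and incubated at 37 °C. Aliquots were taken at set times and injected directly onto reversed-phase HPLC (ODS column, water + 0.1% TFA eluent, external standard). The result is percent parent remaining after 24 h, mean ± SD, n = 3.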

[9] = tested on: KB; experiment: Prodrug conversion in human KB cells lysates assessed as formation of cysteine conjugates at 500 uM in presence of 10 mM cysteine by LC-HRMS method; type: ADME, cell-based, Lysate
Outline: (§2)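 KB cells (5 × 10^6) were lysed by freeze/thaw. DMSO stock prepared just before use was added to lysate already containing cysteine, with DMSO matched in controls, and incubated at 37 °C. Aliquots taken at 30 min and 1 h were mixed with two volumes of acetonitrile and centrifuged (4 °C, 10,000 g, 10 min). They were analysed by LC-HRMS in positive mode using a water + 0.1% formic acid/methanol gradient.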

[10] = Stability in 80% rat plasma assessed as parent compound remaining at 1 uM at 37 degC after 24 hrs by HPLC method; type: ADME, cell-free; settings: read-out: Stability
Outline: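 Thawed rat plasma was diluted to 80% v/v with 0.1 M PBS, pH 7.4. Compound was spiked from DMSO stock (1% v/v DMSO final) and held at 37 °C. Aliquots were quenched with two volumes of acetonitrile and centrifuged at 4 °C, 10,000 g, 10 min. Supernatants were run on HPLC with external standard; the result is percent parent remaining at 24 h, mean ± SD, n = 3.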

[11] = tested on: KB; experiment: Induction of apoptosis in human KB cells assessed as necrotic cells level at 20 uM after 48 hrs by Annexin V and propidium iodide staining based flow cytometry (reference value: 3.64%); type: functional
Outline: (§3)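 KB cells were plated in 6-well plates at 2.5 × 10^5 cells/mL and treated for 48 h. Adherent and floating cells were pooled, washed twice in PBS and stained with Annexin V and PI in binding buffer for 20 min at room temperature. Samples were read immediately on a FACSCalibur; untreated cells served as control. Values are means ± SE of at least three independent experiments.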

[12] = tested on: KB; experiment: Induction of apoptosis in human KB cells after 48 hrs by Annexin V and propidium iodide staining based flow cytometry; type: functional, cell-based; outline: as §3
[13] = tested on: KB; experiment: Induction of apoptosis in human KB cells assessed as early apoptotic cells level at 20 uM after 48 hrs by Annexin V and propidium iodide staining based flow cytometry (reference value: 7.69%); type: functional; outline: as §3
[14] = tested on: KB; experiment: Induction of apoptosis in human KB cells assessed as necrotic cells level at 10 uM after 48 hrs by Annexin V and propidium iodide staining based flow cytometry (reference value: 3.64%); type: functional; outline: as §3
[15] = tested on: KB; experiment: Induction of apoptosis in human KB cells assessed as necrotic cells level at 40 uM after 48 hrs by Annexin V and propidium iodide staining based flow cytometry (reference value: 3.64%); type: functional; outline: as §3
[16] = tested on: KB; experiment: Induction of apoptosis in human KB cells assessed as late apoptotic cells level at 20 uM after 48 hrs by Annexin V and propidium iodide staining based flow cytometry (reference value: 4.4%); type: functional; outline: as §3
[17] = tested on: KB; experiment: Induction of apoptosis in human KB cells assessed as late apoptotic cells level at 10 uM after 48 hrs by Annexin V and propidium iodide staining based flow cytometry (reference value: 4.4%); type: functional; outline: as §3
[18] = tested on: KB; experiment: Induction of apoptosis in human KB cells assessed as late apoptotic cells level at 40 uM after 48 hrs by Annexin V and propidium iodide staining based flow cytometry (reference value: 4.4%); type: functional; outline: as §3
[19] = tested on: KB; experiment: Induction of apoptosis in human KB cells assessed as early apoptotic cells level at 10 uM after 48 hrs by Annexin V and propidium iodide staining based flow cytometry (reference value: 7.69%); type: functional; outline: as §3
[20] = tested on: KB; experiment: Induction of apoptosis in human KB cells assessed as early apoptotic cells level at 40 uM after 48 hrs by Annexin V and propidium iodide staining based flow cytometry (reference value: 7.69%); type: functional; outline: as §3
[21] = tested on: KB; experiment: Induction of apoptosis in human KB cells assessed as viable cells level at 10 uM after 48 hrs by Annexin V and propidium iodide staining based flow cytometry (reference value: 84.3%); type: functional; outline: as §3
[22] = tested on: KB; experiment: Prodrug conversion in human KB cells lysates assessed as glaucocalyxin A formation at 500 uM in presence of 10 mM cysteine by LC-HRMS method; type: ADME, cell-based, Lysate; outline: as §2
[23] = tested on: KB; experiment: Induction of apoptosis in human KB cells assessed as viable cells level at 40 uM after 48 hrs by Annexin V and propidium iodide staining based flow cytometry (reference value: 84.3%); type: functional; outline: as §3
[24] = tested on: KB; experiment: Induction of apoptosis in human KB cells assessed as viable cells level at 20 uM after 48 hrs by Annexin V and propidium iodide staining based flow cytometry (reference value: 84.3%); type: functional; outline: as §3

Row | SMILES | IC50 [1] [µM] | IC50 [2] [µM] | IC50 [3] [µM] | IC50 [4] [µM] | IC50 [5] [µM] | IC50 [6] [µM] | also measured
1 | CC1(C)C(=O)CC[C@]2(C)[C@@H]1C[C@@H](O)[C@]13C(=O)C(CNc4ccc(S(=O)(=O)c5ccccc5)cc4)[C@H](CC[C@@H]21)[C@H]3O (some centres not stated) | 15.3 | 13.7 | 5.64 | 14.1 | 15.5 | 10.5 | 
2 | CC1(C)C(=O)CC[C@]2(C)[C@@H]1C[C@@H](O)[C@]13C(=O)C(CNc4ccc(C(=O)O)cc4)[C@H](CC[C@@H]21)[C@H]3O (some centres not stated) | 10.5 | 11.7 | 6.13 | 16.8 | 22.3 | 6.79 | IC50 [7]: 35.4 µM
3 | CC1(C)C(=O)CC[C@]2(C)[C@@H]1C[C@@H](O)[C@]13C(=O)C(CNc4ccccc4Cl)[C@H](CC[C@@H]21)[C@H]3O (some centres not stated) | 23 | 21.6 | 11 | 32.3 | 28.6 | 16.7 | 
4 | CC1(C)C(=O)CC[C@]2(C)[C@@H]1C[C@@H](O)[C@]13C(=O)C(CNc4ccc(F)cc4)[C@H](CC[C@@H]21)[C@H]3O (some centres not stated) | 17.8 | 22.7 | 12.3 | 19.8 | 34.2 | 12.9 | 
5 | CC1(C)C(=O)CC[C@]2(C)[C@@H]1C[C@@H](O)[C@]13C(=O)C(CNc4ccc(Cl)cc4)[C@H](CC[C@@H]21)[C@H]3O (some centres not stated) | 14.1 | 15.8 | 6.54 | 14.1 | 21.2 | 9.4 | 
6 | CC(=O)c1ccc(NCC2C(=O)[C@@]34[C@H](O)C[C@@H]5C(C)(C)C(=O)CC[C@@]5(C)[C@@H]3CC[C@@H]2[C@H]4O)cc1 (some centres not stated) | 11.7 | 21.8 | 12.6 | 26.1 | 31.9 | 18.3 | 
7 | COc1ccc(NCC2C(=O)[C@@]34[C@H](O)C[C@@H]5C(C)(C)C(=O)CC[C@@]5(C)[C@@H]3CC[C@@H]2[C@H]4O)cc1 (some centres not stated) | 5.7 | 13.6 | 6.41 | 18 | 22.4 | 12.1 | 
8 | CC1(C)C(=O)CC[C@]2(C)[C@@H]1C[C@@H](O)[C@]13C(=O)C(CNc4ccccc4F)[C@H](CC[C@@H]21)[C@H]3O (some centres not stated) | 15.6 | 20.6 | 11.2 | 14.5 | 24.3 | 9.59 | 
9 | CC1(C)C(=O)CC[C@]2(C)[C@@H]1C[C@@H](O)[C@]13C(=O)C(CNc4ccccc4Br)[C@H](CC[C@@H]21)[C@H]3O (some centres not stated) | 12.5 | 32.6 | 13.9 | 28.4 | 33.5 | 15.2 | 
10 | CC1(C)C(=O)CC[C@]2(C)[C@@H]1C[C@@H](O)[C@]13C(=O)C(CNc4cccc(C#N)c4)[C@H](CC[C@@H]21)[C@H]3O (some centres not stated) | 23.2 | 21.3 | 8.08 | 19.1 | 24.4 | 18.2 | 
11 | CC1(C)C(=O)CC[C@]2(C)[C@@H]1C[C@@H](O)[C@]13C(=O)C(CNc4ccc(Br)cc4)[C@H](CC[C@@H]21)[C@H]3O (some centres not stated) | 14.6 | 19.2 | 6.31 | 18.1 | 25.4 | 10.9 | 
12 | CC1(C)C(=O)CC[C@]2(C)[C@@H]1C[C@@H](O)[C@]13C(=O)C(CNc4ccccc4)[C@H](CC[C@@H]21)[C@H]3O (some centres not stated) | 15.1 | 37.2 | 31 | 48 | 32.6 | 11.5 | 
13 | O=c1[nH]cc(F)c(=O)[nH]1 [FLUOROURACIL] | 27 | 51.6 | 53.5 | 67.7 | 59.9 | 17.9 | 
14 | Cc1ccc(NCC2C(=O)[C@@]34[C@H](O)C[C@@H]5C(C)(C)C(=O)CC[C@@]5(C)[C@@H]3CC[C@@H]2[C@H]4O)cc1 (some centres not stated) | 8.92 | 10.6 | 7.22 | 12.2 | 16.1 | 8.54 | remaining at 24 h, 1 µM [8]: 104%; Retention_time [9]: 2.52 min; remaining at 24 h, 1 µM [10]: 86.4%; Activity [11]: 4.13%; Activity [12]: Dose-dependent effect; Activity [13]: 20.5%; Activity [14]: 3.19%; Activity [15]: 11.9%; Activity [16]: 5.42%; Activity [17]: 4.46%; Activity [18]: 15.6%; Activity [19]: 14.5%; Activity [20]: 23.4%; Activity [21]: 77.9%; Drug metabolism [22]: metabolite_detected; Activity [23]: 49%; IC50 [7]: 21.1 µM; Activity [24]: 69.9%
15 | Cc1ccccc1NCC1C(=O)[C@@]23[C@H](O)C[C@@H]4C(C)(C)C(=O)CC[C@@]4(C)[C@@H]2CC[C@@H]1[C@H]3O (some centres not stated) | 18.1 | 24.7 | 23.4 | 22.2 | 38.4 | 19.2 | 
16 | CC1(C)C(=O)CC[C@]2(C)[C@@H]1C[C@@H](O)[C@]13C(=O)C(CNC4CCCCC4)[C@H](CC[C@@H]21)[C@H]3O (some centres not stated) | 9.35 | 11.1 | 11.3 | 15.2 | 20.7 | 5.66 | IC50 [7]: 8.95 µM
17 | Cc1cccc(NCC2C(=O)[C@@]34[C@H](O)C[C@@H]5C(C)(C)C(=O)CC[C@@]5(C)[C@@H]3CC[C@@H]2[C@H]4O)c1 (some centres not stated) | 13.5 | 28.3 | 29.6 | 20.7 | 38.7 | 14.4 | 
